Data published in ChEMBL document CHEMBL3525944, “Nonlinear pharmacokinetics of 5-methoxy-N,N-dimethyltryptamine in mice” (Drug Metab Dispos, 2011).

What was measured:
[1] = Tmax in CYP2D6-humanized transgenic FVB/N mouse at 2 mg/kg, ip by LC-MS/MS analysis; assay type: ADME, organism-based; parameters: dose 2 mg/kg, route intraperitoneal; conditions: in vivo
Method in brief: (§1)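 Male 8-week FVB/N wild-type or CYP2D6-humanized mice given 5-MeO-DMT oxalate in saline i.p. at 10 µL/g body weight. Serum sampled 0-180 min, N = 4 per time point, processed by acetonitrile protein precipitation with internal standard, quantified by LC-MS/MS. Tmax taken as observed from composite mean serum concentration-time data.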

[2] = Half life in CYP2D6-humanized transgenic FVB/N mouse at 20 mg/kg, iv by LC-MS/MS analysis; assay type: ADME, organism-based; parameters: dose 20 mg/kg, route intravenous; conditions: in vivo
[3] = Bioavailability in wild-type FVB/N mouse at 20 mg/kg, ip by LC-MS/MS analysis; assay type: ADME, organism-based; conditions: in vivo
Mus musculus [4] = test: Dose normalized AUC (0 to infinity) in CYP2D6-humanized transgenic FVB/N mouse at 20 mg/kg, iv by LC-MS/MS analysis; assay type: ADME, organism-based; parameters: dose 20 mg/kg, route intravenous; conditions: in vivo
[5] = Clearance in wild-type FVB/N mouse at 20 mg/kg, iv by LC-MS/MS analysis; assay type: ADME, organism-based; parameters: dose 20 mg/kg, route intravenous; conditions: in vivo
[6] = Half life in wild-type FVB/N mouse at 2 mg/kg, iv by LC-MS/MS analysis; assay type: ADME, organism-based; parameters: dose 2 mg/kg, route intravenous; conditions: in vivo
Method in brief: (§2)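 Male 8-week FVB/N wild-type or CYP2D6-humanized mice (25-30 g) given 5-MeO-DMT oxalate in saline i.v. at 5 µL/g body weight. Serum collected 0-180 min, N = 3 per time point, proteins precipitated with ice-cold acetonitrile containing internal standard, LC-MS/MS. Noncompartmental analysis of composite mean data; t1/2 = 0.693/terminal slope; Vss = CL×AUMC/AUC, CL = dose/AUC0→∞.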

[7] = Ratio of drug level in brain to serum in CYP2D6-humanized transgenic FVB/N mouse at 10 mg/kg, ip by LC-MS/MS analysis; assay type: ADME, organism-based; parameters: dose 10 mg/kg, route intraperitoneal
Method in brief: (§3)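 Mice dosed i.p. with 5-MeO-DMT in saline and killed at 20, 30 or 60 min. Brain homogenized in ice-cold saline and extracted liquid-liquid; serum processed by acetonitrile precipitation. Both quantified by LC-MS/MS (brain range 4.1-3000 nM). Ratio is brain over serum concentration at the same time point.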

Brain [8] = test: Stability in wild-type FVB/N mouse brain at -80 degC; assay type: ADME
Method in brief: (§4)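 Pilot test of 5-MeO-DMT in mouse brain homogenate (ice-cold saline) stored at -80°C over one year, quantified by LC-MS/MS after liquid-liquid extraction.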

[9] = Clearance in CYP2D6-humanized transgenic FVB/N mouse at 2 mg/kg, iv by LC-MS/MS analysis; assay type: ADME, organism-based; parameters: dose 2 mg/kg, route intravenous; conditions: in vivo
Mus musculus [10] = test: AUC (0 to infinity) in CYP2D6-humanized transgenic FVB/N mouse at 10 mg/kg, iv by LC-MS/MS analysis; assay type: ADME, organism-based, Plasma; parameters: time infinity, dose 10 mg/kg, route intravenous; conditions: in vivo
[11] = Cmax in CYP2D6-humanized transgenic FVB/N mouse at 2 mg/kg, ip by LC-MS/MS analysis; assay type: ADME, organism-based; parameters: dose 2 mg/kg, route intraperitoneal; conditions: in vivo
Serum [12] = test: Drug recovery in wild-type FVB/N mouse serum by LC-MS/MS analysis; assay type: ADME, cell-free
Serum [13] = test: Drug recovery in CYP2D6-humanized transgenic FVB/N mouse serum by LC-MS/MS analysis; assay type: ADME, cell-free
[14] = Cmax in wild-type FVB/N mouse at 2 mg/kg, ip by LC-MS/MS analysis; assay type: ADME, organism-based; parameters: dose 2 mg/kg, route intraperitoneal; conditions: in vivo
[15] = Clearance in wild-type FVB/N mouse at 10 mg/kg, iv by LC-MS/MS analysis; assay type: ADME, organism-based; parameters: dose 10 mg/kg, route intravenous; conditions: in vivo
[16] = Half life in CYP2D6-humanized transgenic FVB/N mouse at 10 mg/kg, iv by LC-MS/MS analysis; assay type: ADME, organism-based; parameters: dose 10 mg/kg, route intravenous; conditions: in vivo
[17] = Volume of distribution at steady state in wild-type FVB/N mouse at 10 mg/kg, iv by LC-MS/MS analysis; assay type: ADME, organism-based; parameters: dose 10 mg/kg, route intravenous; conditions: in vivo, read-out: Vdss; method in brief: as §2
[18] = Tmax in wild-type FVB/N mouse at 2 mg/kg, ip by LC-MS/MS analysis; assay type: ADME, organism-based; parameters: dose 2 mg/kg, route intraperitoneal; conditions: in vivo; method in brief: as §1
Mus musculus [19] = test: AUC (0 to infinity) in CYP2D6-humanized transgenic FVB/N mouse at 10 mg/kg, ip by LC-MS/MS analysis; assay type: ADME, organism-based, Plasma; parameters: time infinity, dose 10 mg/kg, route intraperitoneal; conditions: in vivo
[20] = Ratio of drug level in brain to serum in CYP2D6-humanized transgenic FVB/N mouse at 20 mg/kg, ip by LC-MS/MS analysis; assay type: ADME, organism-based; parameters: dose 20 mg/kg, route intraperitoneal; method in brief: as §3
Mus musculus [21] = test: Dose normalized AUC (0 to infinity) in wild-type FVB/N mouse at 20 mg/kg, ip by LC-MS/MS analysis; assay type: ADME, organism-based; parameters: dose 20 mg/kg, route intraperitoneal; conditions: in vivo
Brain [22] = test: Stability in CYP2D6-humanized transgenic FVB/N mouse brain at -80 degC; assay type: ADME; method in brief: as §4
Mus musculus [23] = test: AUC (0 to infinity) in wild-type FVB/N mouse at 2 mg/kg, iv by LC-MS/MS analysis; assay type: ADME, organism-based, Plasma; parameters: time infinity, dose 2 mg/kg, route intravenous; conditions: in vivo
[24] = Volume of distribution at steady state in CYP2D6-humanized transgenic FVB/N mouse at 10 mg/kg, iv by LC-MS/MS analysis; assay type: ADME, organism-based; parameters: dose 10 mg/kg, route intravenous; conditions: in vivo, read-out: Vdss; method in brief: as §2
Mus musculus [25] = test: Dose normalized AUC (0 to infinity) in CYP2D6-humanized transgenic FVB/N mouse at 2 mg/kg, iv by LC-MS/MS analysis; assay type: ADME, organism-based; parameters: dose 2 mg/kg, route intravenous; conditions: in vivo
[26] = Half life in wild-type FVB/N mouse at 10 mg/kg, iv by LC-MS/MS analysis; assay type: ADME, organism-based; parameters: dose 10 mg/kg, route intravenous; conditions: in vivo
[27] = Tmax in wild-type FVB/N mouse at 20 mg/kg, ip by LC-MS/MS analysis; assay type: ADME, organism-based; parameters: dose 20 mg/kg, route intraperitoneal; conditions: in vivo; method in brief: as §1
[28] = Tmax in CYP2D6-humanized transgenic FVB/N mouse at 10 mg/kg, ip by LC-MS/MS analysis; assay type: ADME, organism-based; parameters: dose 10 mg/kg, route intraperitoneal; conditions: in vivo; method in brief: as §1
[29] = Half life in CYP2D6-humanized transgenic FVB/N mouse at 2 mg/kg, iv by LC-MS/MS analysis; assay type: ADME, organism-based; parameters: dose 2 mg/kg, route intravenous; conditions: in vivo
Serum [30] = test: Drug uptake in CYP2D6-humanized transgenic FVB/N mouse serum by LC-MS/MS analysis; assay type: ADME, cell-free; conditions: read-out: Drug uptake
Mus musculus [31] = test: Dose normalized AUC (0 to infinity) in CYP2D6-humanized transgenic FVB/N mouse at 2 mg/kg, ip by LC-MS/MS analysis; assay type: ADME, organism-based; parameters: dose 2 mg/kg, route intraperitoneal; conditions: in vivo
Mus musculus [32] = test: Dose normalized AUC (0 to infinity) in CYP2D6-humanized transgenic FVB/N mouse at 20 mg/kg, ip by LC-MS/MS analysis; assay type: ADME, organism-based; parameters: dose 20 mg/kg, route intraperitoneal; conditions: in vivo
[33] = Bioavailability in CYP2D6-humanized transgenic FVB/N mouse at 20 mg/kg, ip by LC-MS/MS analysis; assay type: ADME, organism-based; conditions: in vivo
Mus musculus [34] = test: AUC (0 to infinity) in CYP2D6-humanized transgenic FVB/N mouse at 20 mg/kg, iv by LC-MS/MS analysis; assay type: ADME, organism-based, Plasma; parameters: time infinity, dose 20 mg/kg, route intravenous; conditions: in vivo
Serum [35] = test: Drug uptake in wild-type FVB/N mouse serum by LC-MS/MS analysis; assay type: ADME, cell-free; conditions: read-out: Drug uptake
[36] = Tmax in wild-type FVB/N mouse at 10 mg/kg, ip by LC-MS/MS analysis; assay type: ADME, organism-based; parameters: dose 10 mg/kg, route intraperitoneal; conditions: in vivo; method in brief: as §1

**Q.** With COc1ccc2[nH]cc(CCN(C)C)c2c1.O=C(O)C(=O)O as the molecule, how does the Tmax [1] read?
**A.** 3 min

**Q.** What about the half-life [2] of the same molecule?
**A.** 12 min

**Q.** What about the bioavailability [3] of the same molecule?
**A.** 71%

**Q.** What about the AUC/dose (Mus musculus [4]) of the same molecule?
**A.** 9.45 kg·min/L

**Q.** What about the clearance [5] of the same molecule?
**A.** 100 mL/min/kg

**Q.** What about the half-life [6] of the same molecule?
**A.** 9.2 min

**Q.** What about the Kp [7] of the same molecule?
**A.** 1.2

**Q.** What about the Stability (Brain [8]) of the same molecule?
**A.** > 1 yr

**Q.** And the clearance [9]?
**A.** 190 mL/min/kg

**Q.** What about the AUC (Mus musculus [10]) of the same molecule?
**A.** 369 µmol·min/L

**Q.** And the Cmax [11]?
**A.** 1010 nM

**Q.** And the Drug recovery (Serum [12])?
**A.** 62%

**Q.** And the Drug recovery (Serum [13])?
**A.** 62%

**Q.** What about the Cmax [14] of the same molecule?
**A.** 1310 nM

**Q.** What about the clearance [15] of the same molecule?
**A.** 94 mL/min/kg

**Q.** And the half-life [16]?
**A.** 12 min

**Q.** What about the Vd [17] of the same molecule?
**A.** 2.08 L/kg

**Q.** And the Tmax [18]?
**A.** 3 min

**Q.** And the AUC (Mus musculus [19])?
**A.** 225 µmol·min/L

**Q.** What about the Kp [20] of the same molecule?
**A.** 3.2

**Q.** And the AUC/dose (Mus musculus [21])?
**A.** 7.13 kg·min/L

**Q.** What about the Stability (Brain [22]) of the same molecule?
**A.** > 1 yr

**Q.** What about the AUC (Mus musculus [23]) of the same molecule?
**A.** 47.6 µmol·min/L

**Q.** And the Vd [24]?
**A.** 1.68 L/kg

**Q.** What about the AUC/dose (Mus musculus [25]) of the same molecule?
**A.** 5.36 kg·min/L

**Q.** What about the half-life [26] of the same molecule?
**A.** 12 min

**Q.** What about the Tmax [27] of the same molecule?
**A.** 5 min

**Q.** What about the Tmax [28] of the same molecule?
**A.** 5 min

**Q.** What about the half-life [29] of the same molecule?
**A.** 8.4 min

**Q.** And the concentration (Serum [30])?
**A.** 4.1 nM

**Q.** And the AUC/dose (Mus musculus [31])?
**A.** 2.28 kg·min/L

**Q.** What about the AUC/dose (Mus musculus [32]) of the same molecule?
**A.** 6.2 kg·min/L

**Q.** What about the bioavailability [33] of the same molecule?
**A.** 65.6%

**Q.** And the AUC (Mus musculus [34])?
**A.** 866 µmol·min/L

**Q.** What about the concentration (Serum [35]) of the same molecule?
**A.** 4.1 nM

**Q.** And the Tmax [36]?
**A.** 5 min
